For orientation: IC50 means the point on the concentration scale where inhibition reaches its midpoint. A low value points to greater potency.

T1 sequence (P10721 whole entry, the tested form may be a part): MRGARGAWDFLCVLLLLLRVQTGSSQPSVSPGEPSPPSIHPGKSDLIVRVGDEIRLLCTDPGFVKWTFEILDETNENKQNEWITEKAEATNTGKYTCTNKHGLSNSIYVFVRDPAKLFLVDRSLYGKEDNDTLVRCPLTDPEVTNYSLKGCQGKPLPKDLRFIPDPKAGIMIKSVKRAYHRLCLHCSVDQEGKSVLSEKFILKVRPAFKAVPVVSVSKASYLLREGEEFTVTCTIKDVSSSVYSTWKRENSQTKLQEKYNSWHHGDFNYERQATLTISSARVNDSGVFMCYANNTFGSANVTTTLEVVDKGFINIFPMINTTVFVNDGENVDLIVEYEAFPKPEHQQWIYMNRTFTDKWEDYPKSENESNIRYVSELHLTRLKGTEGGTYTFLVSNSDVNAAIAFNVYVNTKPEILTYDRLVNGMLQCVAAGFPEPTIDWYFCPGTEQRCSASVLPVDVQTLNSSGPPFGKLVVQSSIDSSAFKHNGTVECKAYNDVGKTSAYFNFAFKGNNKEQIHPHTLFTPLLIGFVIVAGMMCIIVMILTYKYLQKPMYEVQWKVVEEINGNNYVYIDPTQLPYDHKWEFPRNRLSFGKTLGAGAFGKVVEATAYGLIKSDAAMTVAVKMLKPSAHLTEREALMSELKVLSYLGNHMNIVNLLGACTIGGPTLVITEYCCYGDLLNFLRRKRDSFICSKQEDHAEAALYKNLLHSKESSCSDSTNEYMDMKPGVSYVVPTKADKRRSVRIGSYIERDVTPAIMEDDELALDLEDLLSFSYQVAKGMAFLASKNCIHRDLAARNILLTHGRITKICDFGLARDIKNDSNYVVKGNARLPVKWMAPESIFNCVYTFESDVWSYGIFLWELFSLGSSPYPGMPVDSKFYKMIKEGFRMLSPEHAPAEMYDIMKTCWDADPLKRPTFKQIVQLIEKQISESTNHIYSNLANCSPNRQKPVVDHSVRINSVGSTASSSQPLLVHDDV

One test concerns the target T1, Mast/stem cell growth factor receptor Kit (Homo sapiens, UniProt P10721). In words: Inhibition of wild type His-tagged c-KIT (544 to 976 amino acids) (unknown origin) expressed in insect cells using poly[Glu:Tyr] (4:1) as substrate preincubated for 20 mins followed by [33P-gamma]ATP addition and subsequent inhibition for 2 hrs by radiometric assay. The procedure, abridged:
(§1)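 Compounds were serially diluted in DMSO and preincubated with enzyme for 20 min at RT. Final ATP was 1 μM. Reaction ran 2 h at RT, read by filter binding. Percent activity was taken relative to DMSO, and IC50 came from curve fitting.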
`COc1c(O)c(O)c2oc(-c3ccccc3)cc(=O)c2c1OC` gave an IC50 of 7.8 µM.
On the same count and under the same terms, in the case of `COc1ccc(-c2cc(=O)c3c(O)c(OC)c(O)cc3o2)cc1` [PECTOLINARIGENIN] it was 1.5 µM; in that of `COc1ccc(/C=C2\Oc3cc(O)ccc3C2=O)cc1`, 15.6 µM.

The target of another test is Mast/stem cell growth factor receptor Kit (Homo sapiens, UniProt P10721, D816V). In words: Inhibition of N-terminal GST-His-tagged c-KIT (544 to 976 amino acids) D816V mutant (unknown origin) expressed in Sf9 insect cells using poly[Glu:Tyr] (4:1) as substrate preincubated for 20 mins followed by [33P-gamma]ATP addition and subsequent inhibition for 2 hrs by radiometric assay. In short, it runs like this: as §1
Chain of Mast/stem cell growth factor receptor Kit (Homo sapiens, UniProt P10721, D816V) (P10721 26-976 D816V limits assumed): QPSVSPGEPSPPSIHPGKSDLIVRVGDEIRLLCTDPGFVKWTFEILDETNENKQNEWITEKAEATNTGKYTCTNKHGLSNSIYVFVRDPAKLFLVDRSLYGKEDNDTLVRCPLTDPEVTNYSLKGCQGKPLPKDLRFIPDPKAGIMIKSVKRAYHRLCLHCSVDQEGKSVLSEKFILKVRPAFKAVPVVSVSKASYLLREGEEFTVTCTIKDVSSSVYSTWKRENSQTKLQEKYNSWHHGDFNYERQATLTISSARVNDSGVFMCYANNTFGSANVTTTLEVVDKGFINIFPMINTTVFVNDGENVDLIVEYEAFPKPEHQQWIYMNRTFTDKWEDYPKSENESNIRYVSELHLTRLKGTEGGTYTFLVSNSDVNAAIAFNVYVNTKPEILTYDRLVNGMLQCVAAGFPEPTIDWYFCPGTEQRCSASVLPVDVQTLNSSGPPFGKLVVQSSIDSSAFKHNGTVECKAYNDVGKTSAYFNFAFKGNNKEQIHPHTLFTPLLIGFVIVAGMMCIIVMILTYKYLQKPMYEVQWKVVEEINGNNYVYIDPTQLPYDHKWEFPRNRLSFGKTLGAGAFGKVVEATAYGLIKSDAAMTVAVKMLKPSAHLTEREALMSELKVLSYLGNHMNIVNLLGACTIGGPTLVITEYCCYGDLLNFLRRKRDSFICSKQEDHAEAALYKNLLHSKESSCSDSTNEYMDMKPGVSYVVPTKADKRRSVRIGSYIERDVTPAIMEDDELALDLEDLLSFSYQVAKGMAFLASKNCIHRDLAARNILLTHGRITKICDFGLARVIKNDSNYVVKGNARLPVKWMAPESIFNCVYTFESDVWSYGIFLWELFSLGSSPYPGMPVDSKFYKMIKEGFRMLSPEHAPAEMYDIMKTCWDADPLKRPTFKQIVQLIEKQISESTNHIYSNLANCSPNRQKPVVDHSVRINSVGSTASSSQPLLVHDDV
The compound `COc1c(O)c(O)c2oc(-c3ccccc3)cc(=O)c2c1OC` showed an IC50 of 0.5 µM.
In turn, `COc1ccc(-c2cc(=O)c3c(O)c(OC)c(O)cc3o2)cc1` [PECTOLINARIGENIN] gave an IC50 of 0.6 µM.
`COc1ccc(/C=C2\Oc3cc(O)ccc3C2=O)cc1` came in with an IC50 of 1.4 µM.

The species named for a further test is Homo sapiens. In words: Selectivity ratio of IC50 for wild type His-tagged c-KIT (544 to 976 amino acids) (unknown origin) to IC50 for N-terminal GST-His-tagged c-KIT (544 to 976 amino acids) D816V mutant (unknown origin).
As to `COc1ccc(/C=C2\Oc3cc(O)ccc3C2=O)cc1`, the Ratio IC50 is more than 10.

For the next test, the system named is Mast/stem cell growth factor receptor Kit (Homo sapiens), P10721 [D816V]. In words: Inhibition of c-KIT D816V mutant (unknown origin) expressed in HEK293 cells assessed as remaining activity at 100 uM incubated for 1 hr with shaking by qPCR method relative to control. The class given is cell-based. In short, it runs like this: (§2)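 Competition binding assay run at a single 100 μM concentration, added from 40× DMSO stocks. Tagged kinase was combined with immobilized biotinylated ligand on streptavidin magnetic beads in SeaBlock/0.17× PBS/0.05% Tween 20/6 mM DTT for 1 h at RT with shaking. Beads were washed, then eluted with 0.5 μM free ligand for 30 min. Eluted kinase was quantified by qPCR as percent of control.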
Chain of Mast/stem cell growth factor receptor Kit (Homo sapiens), P10721 [D816V] (P10721 whole entry D816V): as the sequence (P10721 whole entry, the tested form may be a part) above, with D816V counted along it
In general terms: Quantitative PCR measures a nucleic acid by following its amplification.
With `COc1c(O)c(O)c2oc(-c3ccccc3)cc(=O)c2c1OC`, the Activity was determined as 0%.
With `COc1ccc(-c2cc(=O)c3c(O)c(OC)c(O)cc3o2)cc1` [PECTOLINARIGENIN], the Activity was determined as 3%.
With `O=C1c2c(O)cc(O)cc2O[C@H](c2ccc(O)c(O)c2)[C@H]1O`, the Activity stood at 15%.
On the same count and under the same terms, in the case of `COc1ccc(/C=C2\Oc3cc(O)ccc3C2=O)cc1` it was 15%.

For a further test, the target named is T1, Mast/stem cell growth factor receptor Kit. Briefly: Inhibition of wild type c-KIT (unknown origin) expressed in T7-phage infected Escherichia coli BL21 assessed as remaining activity at 100 uM incubated for 1 hr with shaking by qPCR method relative to control. In short, it runs like this: as §2
As to `COc1c(O)c(O)c2oc(-c3ccccc3)cc(=O)c2c1OC`, the Kinase binding remaining, % of control turned out to be 1%.
Same read-out and setting: in the case of `COc1ccc(-c2cc(=O)c3c(O)c(OC)c(O)cc3o2)cc1` [PECTOLINARIGENIN] it was 0%; in that of `O=C1c2c(O)cc(O)cc2O[C@H](c2ccc(O)c(O)c2)[C@H]1O`, 12%; in that of `COc1ccc(/C=C2\Oc3cc(O)ccc3C2=O)cc1`, 0%.

For the origin of these results see ChEMBL document CHEMBL3804766, “Discovery of Dual Inhibitors for Wild Type and D816V Mutant of c-KIT Kinase through Virtual and Biochemical Screening of Natural Products” (J Nat Prod, 2016).
